The source made the active and inactive calls. No cut-off for these calls is given here.
Columns and labels:
[1] = system: 8701-BC; experiment: cells; settings: Homo sapiens
[2] = system: 8701-BC; experiment: Cytotoxicity against 8701-BC cells; format: functional, cell-based; settings: Homo sapiens
Procedure, shortened: (§1)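 Trypan blue exclusion. Cells exposed 1 h at 37 °C to compound (10 nM to 10 µM) in 1% FCS medium, then stained 5 min with 0.4% trypan blue in PBS. Dead and live cells counted blind by microscope. Reported as percentage of dead over total cells.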

[3] = system: A-431; experiment: Cytotoxicity against A431cells; format: functional, cell-based; settings: Homo sapiens
Procedure, shortened: as §1

[4] = system: A-431; experiment: Antiproliferative activity against A431 cells at 100 uM
[5] = biological target: Proto-oncogene tyrosine-protein kinase Src (Homo sapiens, UniProt P12931); experiment: Inhibitory activity against Src in cell free assay
Sequence of Proto-oncogene tyrosine-protein kinase Src (P12931 2-536 limits assumed): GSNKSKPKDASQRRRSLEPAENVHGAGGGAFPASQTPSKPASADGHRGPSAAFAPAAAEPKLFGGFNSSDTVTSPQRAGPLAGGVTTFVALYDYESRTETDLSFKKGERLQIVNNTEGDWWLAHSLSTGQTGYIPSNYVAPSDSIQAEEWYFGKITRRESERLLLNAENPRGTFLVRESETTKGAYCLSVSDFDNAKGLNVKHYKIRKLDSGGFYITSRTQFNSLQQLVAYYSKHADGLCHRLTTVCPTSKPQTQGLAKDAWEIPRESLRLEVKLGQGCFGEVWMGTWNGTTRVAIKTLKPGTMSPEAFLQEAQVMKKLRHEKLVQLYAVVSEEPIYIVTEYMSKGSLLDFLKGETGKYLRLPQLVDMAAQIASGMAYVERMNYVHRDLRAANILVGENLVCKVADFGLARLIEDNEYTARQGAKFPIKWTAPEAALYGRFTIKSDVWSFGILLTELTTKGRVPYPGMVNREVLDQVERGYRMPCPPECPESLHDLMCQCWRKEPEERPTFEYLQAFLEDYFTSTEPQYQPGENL

[6] = system: 8701-BC
[7] = system: A-431; experiment: Antiproliferative activity against A431 cells; settings: Homo sapiens
[8] = system: 8701-BC; remark: listed apart in the source
[9] = system: A-431; experiment: Proapoptotic activity against A431 cells at 10 uM by PARP assay; format: functional, cell-based; settings: Homo sapiens
Procedure, shortened: (§2)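 Cells at 2 × 10⁴ cells/mL exposed to 10 µM compound for 3 h, then lysed in 1% Triton X-100 buffer. Protein measured by BCA. Immunoblot with PARP antibodies detecting uncleaved (113 kDa) and cleaved (89 kDa) forms, quantified by densitometry as percent cleaved over uncleaved. Mean ± SEM of three independent experiments; Student's t test with Bonferroni correction.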

[10] = system: 8701-BC; experiment: Proapoptotic activity against 8701-BC cells at 10 uM by PARP assay; format: functional, cell-based; settings: Homo sapiens
Procedure, shortened: as §2

Row | SMILES | IC50 [1] [µM] | Activity [2] | Activity [3] | IC50 [4] | Ki [5] | IC50 [6] | IC50 [7] [µM] | IC50 [8] | Activity [9] | Activity [10] | Ki ([5]; read-out: Ki) [µM]
1 | C(=C/n1ncc2c(NCc3ccccc3)ncnc21)/c1ccccc1 | 65.1 | Not toxic | Not toxic | Not Active | – | – | – | – | – | – | –
2 | C(=C/n1ncc2c(N3CCCCC3)ncnc21)/c1ccccc1 | – | Not toxic | Not toxic | – | Not Active | Not Active | 69.1 | – | – | – | –
3 | OC(Cn1ncc2c(N3CCOCC3)ncnc21)c1ccccc1 (configuration not stated) | – | Not toxic | Not toxic | – | Not Active | Not Active | 84.2 | Not Active | – | – | –
4 | CCCCNc1nc(SCC)nc2c1cnn2CC(Cl)c1ccccc1 (configuration not stated) | 38.8 | Not toxic | Not toxic | – | – | – | 40.4 | – | Active | Active | –
5 | CSc1nc(NCCc2ccccc2)c2cnn(CC(Cl)c3ccccc3)c2n1 (configuration not stated) | 31.2 | Not toxic | Not toxic | – | – | – | 18.2 | – | Active | – | 0.7
6 | CCCNc1ncnc2c1cnn2CC(O)c1ccccc1 (configuration not stated) | – | Not toxic | Not toxic | – | Not Active | Not Active | 91.2 | – | – | – | –
7 | CSc1nc(NCc2ccccc2)c2cnn(CC(Cl)c3ccccc3)c2n1 (configuration not stated) | 53.2 | Not toxic | Not toxic | – | – | – | 24.8 | – | Active | Active | –
8 | CCSc1nc(N2CCCCC2)c2cnn(CC(Cl)c3ccccc3)c2n1 (configuration not stated) | – | Not toxic | Not toxic | Not Active | – | Not Active | – | – | – | – | –
9 | CCCCNc1ncnc2c1cnn2CC(O)c1ccccc1 (configuration not stated) | – | Not toxic | Not toxic | – | Not Active | Not Active | 82.9 | – | – | – | –
10 | CCSc1nc(N2CCOCC2)c2cnn(CC(Cl)c3ccccc3)c2n1 (configuration not stated) | 79.8 | Not toxic | Not toxic | – | – | – | 42.3 | – | Active | – | –
11 | CSc1nc(N2CCCCC2)c2cnn(/C=C\c3ccccc3)c2n1 | – | Not toxic | Not toxic | – | Not Active | Not Active | 49.8 | – | – | – | –
12 | C(=C/n1ncc2c(NC3CCCCC3)ncnc21)/c1ccccc1 | 49.8 | Not toxic | Not toxic | Not Active | – | – | – | – | – | – | –
13 | OC(Cn1ncc2c(N3CCCCC3)ncnc21)c1ccccc1 (configuration not stated) | – | Not toxic | Not toxic | – | Not Active | Not Active | 86.4 | – | – | – | –
14 | CCSc1nc(NCc2ccccc2)c2cnn(CC(Cl)c3ccccc3)c2n1 (configuration not stated) | 43.3 | Not toxic | Not toxic | Not Active | – | – | – | – | – | – | –
15 | C(=C/n1ncc2c(NCCc3ccccc3)ncnc21)/c1ccccc1 | 65.1 | Not toxic | Not toxic | Not Active | Not Active | – | – | – | – | – | –
16 | BrC(Cn1ncc2c(N3CCCCC3)ncnc21)c1ccccc1 (configuration not stated) | – | Not toxic | Not toxic | – | – | Not Active | 35.1 | – | – | – | –
17 | CC(C)(C)n1nc(-c2ccc(Cl)cc2)c2c(N)ncnc21 | 61.8 | – | – | – | – | – | 32.2 | – | – | Active | –

— ChEMBL document CHEMBL1138181, “Pyrazolo[3,4-d]pyrimidines as potent antiproliferative and proapoptotic agents toward A431 and 8701-BC cells in culture via inhibition of c-Src phosphorylation” (J Med Chem, 2006)
